The results in this text go back to PubChem BioAssay AID504338 (NMMLSC, 2011).

Values without a mark were called inactive. The source made the active and inactive calls.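 How the source made its calls: active means GFP response vs DMSO above 150% with enough events counted; inconclusive means fewer than 70 events counted for a yeast strain; inactive means the rest.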

The test can be described thus: yeast TOR reporter LAP4-GFP retest – cell-based, third cherry pick, flow cytometry, confirmation (AID 504338).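 Further: ratio to plate DMSO wells so 100% equals DMSO level rather than 0%.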 To be noted: S. cerevisiae LAP4-GFP strain, 3 h, at 10 µM, stronger effect = higher value. A digest of the protocol:
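material = yeast LAP4-GFP strain | medium = synthetic complete growth medium for yeast | doses = 10 µM, one concentration | schedule = compound exposure for 3 h at 30 °C | signal = flow cytometric GFP fluorescence | read-out basis = percent of mean DMSO-control median fluorescence | control set = rapamycin 400 ng/mL as positive control, DMSO wells as reference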
Take `Nc1ncnc(Nc2cc(Cl)cc(Cl)c2)c1[N+](=O)[O-]`: the GFP response vs DMSO is 101%.

As to `Cc1ccc(NN2C(=O)C=C(c3ccccc3)C2=O)cc1`, the GFP response vs DMSO is 138%.

Turning to `O=C(Nc1ccccc1Cl)ON=C1c2ccccc2-c2ccccc21`, the GFP response vs DMSO is 108%.

Consider `COc1ccc(Nc2nc(NN)nc(C)c2[N+](=O)[O-])cc1`, for which the GFP response vs DMSO was 100%.

With `O=C1c2ccccc2C(=O)c2c1cccc2N(CCO)CCO`, the GFP response vs DMSO was 100%.

As to `Nc1cc(C(=O)O)c(N)c2c1C(=O)c1ccccc1C2=O`, the GFP response vs DMSO is 106%.

As to `Nc1ccc(O)c2c1C(=O)c1ccccc1C2=O`, the GFP response vs DMSO was 98.6%.

For the molecule `Cc1ccc2c(C)ccc(O)c2n1`, the GFP response vs DMSO is 101%.

With `O=C(Nc1cccc2ccccc12)ON=C1CCCCC1`, the GFP response vs DMSO is 112%.

In the case of `NC(=O)COc1cccc2cccnc12`, the GFP response vs DMSO is 103%.

With `CSc1nc(S(C)(=O)=O)nc2[nH]c(=O)[nH]c12`, the GFP response vs DMSO was 104%.

On to `Cc1cc(C)c(NC(=O)CC(=O)c2ccccc2)c(Cl)c1`, for which the GFP response vs DMSO was 100%.

Take `Cc1ccc(C)c(Nc2ncnc(N)c2[N+](=O)[O-])c1`: the GFP response vs DMSO is 107%.

Regarding `O=C(N/N=C/c1ccccc1F)c1cccc2ccccc12`, the GFP response vs DMSO is 104%.

As for `CSc1nc(Nc2ccc(Cl)cc2)c(C#N)c(=O)[nH]1`, the GFP response vs DMSO was 106%.

Take `OCc1ccc(O)c2ncccc12`: the GFP response vs DMSO is 101%.

Take `Oc1c(Cl)cc(Cl)c2cccnc12`: the GFP response vs DMSO was 188% (active).

As to `CCCCC(=O)NCCc1cc2c(OC)ccc(OC)c2[nH]c1=O`, the GFP response vs DMSO is 108%.

Turning to `COc1cccc2c(O)cc(=O)n(C)c12`, the GFP response vs DMSO was 104%.

With `CCCOCc1ccc(O)c2ncccc12`, the GFP response vs DMSO is 104%.

Turning to `COC(=O)COc1c(Cl)cc(Cl)c2ccc(C)nc12`, the GFP response vs DMSO was 107%.

For `Cc1ccc2c(Cl)cc(Cl)c(OCC(=O)O)c2n1`, the GFP response vs DMSO is 100%.

Take `C=CCNc1ncnc2ccccc12`: the GFP response vs DMSO was 103%.

`COc1cccc(NC(=O)CC(C)=O)c1`: the GFP response vs DMSO is 101%.

For the molecule `Cn1c(NCCO)nc2c(c1=O)C1(CCCCC1)Cc1ccccc1-2`, the GFP response vs DMSO is 104%.

On to `FC(F)Oc1cccc2cccnc12`, for which the GFP response vs DMSO is 101%.

With `COc1cccc(N/C(C)=C/C(=O)c2ccc(Br)cc2)c1`, the GFP response vs DMSO is 103%.

For the molecule `CC(=O)NC(C)c1cc(Cl)c2cccnc2c1O` (centres undefined), the GFP response vs DMSO was 101%.

For `CC1=CN2C(=N)/C(=C/c3ccc([N+](=O)[O-])o3)C(=O)N=C2S1`, the GFP response vs DMSO is 3330% (active).

On to `O=C(Nc1ccccc1)ON=C1c2ccccc2-c2ccccc21`, for which the GFP response vs DMSO is 106%.

With `Cc1ccc2c(Cl)cc(Cl)c(O)c2n1`, the GFP response vs DMSO was 193% (active).

Regarding `CCCC(=O)Nn1cnc2c(c1=O)C1(CCCC1)Cc1ccccc1-2`, the GFP response vs DMSO was 103%.

On to `COc1cccc(N/C=C/C(=O)c2ccc(C)cc2)c1`, for which the GFP response vs DMSO was 115%.

Take `Cc1ccc2nc(-c3ccc(NC(=O)c4cccnc4)cc3)oc2c1`: the GFP response vs DMSO is 103%.

Consider `COc1ccccc1Nc1nc(NCCCN(C)C)nc(N)c1[N+](=O)[O-]`, for which the GFP response vs DMSO is 103%.

Turning to `Cc1ccc(C(=O)/C=C/Nc2cccc(O)c2)cc1`, the GFP response vs DMSO is 117%.

`Oc1c(I)cc(Cl)c2cccnc12`: the GFP response vs DMSO is 192% (active).

Turning to `CC(=O)NCCOc1cccc2cccnc12`, the GFP response vs DMSO is 107%.

As to `COc1ccccc1-c1cc(C(F)(F)F)nc(S(C)(=O)=O)n1`, the GFP response vs DMSO is 128%.
